# Experimental data reported in the RNAGym collection of RNA variant scans (doi:10.1038/nmeth.2970).
# B1: NELF-E aptamer (parent)
# chain: CCCAACGACUGCCGAGCGAGAUUACGCUUGAGCGCCCCACUGAGGAUGCCCACGGGCGAUUGGGGCACGG
# Variants of: B1
# Experiment: HiTS-RAP
# Conditions: with NELF-E (Drosophila)
# Outline: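 Aptamer DNA templates carrying a T7 promoter and ter site were sequenced on an Illumina GAIIx flowcell, then transcribed in situ by T7 RNA polymerase and halted by GST-Tus (30 minutes, 37°C). Clusters were imaged after 30-minute room-temperature equilibration with NELF-E-mOrange at 0.064 to 1000 nM in HEPES binding buffer, and only the first binding curve was used. Intensities were normalised to sequencing intensity and averaged per sequence. Kd came from weighted Hill fits, keeping fits with variance below 1,000,000.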
row,Variant,Kd
1,U10G G30U,5.29 nM
2,A8G U61C,70.8 nM
3,C6A A8U,7.06 nM
4,A24G G64C,5.75 nM
5,A24G G64A,7.13 nM
6,A4U G18A,4.13 nM
7,A15G U29G,5.98 nM
8,U10G A31G,6.79 nM
9,U29G G30U,5.81 nM
10,C6G G11U,5.8 nM
11,A19G C25G,5.29 nM
12,A19G C66U,5.18 nM
13,U28G U41G,5.18 nM
14,U22G G45U,7.63 nM
15,U29G G34U,5.71 nM
16,A8G G55U,7.12 nM
17,C13U G20U,7.13 nM
18,A4U G14U,6.79 nM
19,A19G U29A,3.96 nM
20,C37U U41G,16.1 nM
21,A8G G16A,5.75 nM
22,U23G A43U,85.7 nM
23,A5U G63U,15.8 nM
24,A8G A52U,15.5 nM

row,Variant,Kd
1,U41C,68.9 nM
2,G7U A43U,84.5 nM
3,U23G G32U,6.92 nM
4,G14U G16A,6.74 nM
5,C25U,5.19 nM
6,G20U A59G,19.9 nM
7,U10G A52G,4.22 nM
8,C6U A39G,11.6 nM
9,C6U C9G,6.57 nM
10,U29A A39G,5.71 nM
11,A31G G65A,9.82 nM
12,C6G U10A,5.16 nM
13,A19G A24G,6.18 nM
14,G11A G14A,6.34 nM
15,G56C,37.4 nM
16,A4U C6G,5.99 nM
17,U10G A46U,65.4 nM
18,A24G C33G,8.38 nM
19,G34C C35G,3.76 nM
20,U47G G48U,6.17 nM
21,A24G C38U,8.33 nM
22,A4G G30U,5.76 nM
23,U29G A67U,6.79 nM
24,A8U C13G,6.33 nM

row,Variant,Kd
1,C9G U23A,6.12 nM
2,G14U A39G,9.72 nM
3,A39U G54A,39.3 nM
4,U10G G26C,17.4 nM
5,U22G C37A,14.6 nM
6,U23A U29G,5.75 nM
7,G11C,6.3 nM
8,A4G G55C,8.07 nM
9,A4G G65U,6.71 nM
10,A8U A46U,43.1 nM
11,A15C,4 nM
12,A15U,5.65 nM
13,A21G,5.04 nM
14,A4G C33U,5.81 nM
15,G7U U22A,6.43 nM
16,A39U U61A,17.4 nM
17,U22G G65C,13.4 nM
18,U23G C35G,7.07 nM
19,A19G,5.18 nM
20,A8G U28A,4.13 nM
21,A4G U47G,7.07 nM
22,C6A G7U,6.56 nM
23,A19G G20A,6.4 nM
24,U10G G11A,6.15 nM

row,Variant,Kd
1,G7U C50U,9.77 nM
2,U23G G56A,8.2 nM
3,A39U C40G,5.95 nM
4,C6U G55A,7.75 nM
5,G26U C27G,4.95 nM
6,U10G C40U,63.9 nM
7,A5G C13U,5.63 nM
8,G11U G20U,7.02 nM
9,A24G A39G,10.2 nM
10,A5G U41C,84.9 nM
11,C9U C13G,5.59 nM
12,C9U C13U,5.14 nM
13,A5G G65U,6.76 nM
14,U22G C50U,12.9 nM
15,C12U A24G,5.74 nM
16,C6G U22C,5.08 nM
17,C6G U22G,5.09 nM
18,U10A A39G,11.6 nM
19,U29G C37U,12.4 nM
20,U29G U41C,67.5 nM
21,C6G G42A,40.3 nM
22,C6G C38U,10.4 nM
23,G16U A31U,6.75 nM
24,A4U A46G,58.7 nM

row,Variant,Kd
1,A5U A8C,8.3 nM
2,C9G G63A,15.9 nM
3,C13G G54U,7.78 nM
4,C13G G54A,13.8 nM
5,A4G C51G,4.36 nM
6,G11U G56A,10.8 nM
7,C6G A24U,8.62 nM
8,C6G A24G,5.79 nM
9,A8U G65A,5.1 nM
10,A4G U29C,6.03 nM
11,U23G U60C,11.9 nM
12,A5G A46U,90.8 nM
13,U41G A46U,62.9 nM
14,A5G C51U,7.39 nM
15,A5C U23G,7.92 nM
16,U23G C38A,35.2 nM
17,U10G C66A,5.44 nM
18,A5G U47G,7.6 nM
19,A5U G54A,13.9 nM
20,A39G U61C,8.88 nM
21,G7U G30U,7.92 nM
22,G14U G26U,6.16 nM
23,A19G G54A,15.1 nM
24,G65A,4.39 nM

row,Variant,Kd
1,G65C,14 nM
2,C6G C37A,18.7 nM
3,A21G A46G,39.1 nM
4,C9G U47G,5.29 nM
5,C9G U47A,11.9 nM
6,A15G A21G,5.12 nM
7,U29G C36U,9.64 nM
8,C13G G64U,8.93 nM
9,A5G G30A,5.43 nM
10,G14A U61A,30.3 nM
11,A4G G63C,28.6 nM
12,G7U G62U,7.8 nM
13,A59C,110 nM
14,U23A,5.15 nM
15,U23C,4.16 nM
16,U23G C53U,4.17 nM
17,A24G C53G,7.46 nM
18,A24G C53U,4.2 nM
19,A5G G7A,6.52 nM
20,C13G G55A,6.77 nM
21,A4U C13A,4.82 nM
22,G7A A8U,8.46 nM
23,U22G U61A,29.9 nM
24,A39U A52G,15.5 nM

row,Variant,Kd
1,G16U,5.88 nM
2,A39U G48A,49 nM
3,U10G G20U,6.08 nM
4,U28C G34A,37.6 nM
5,C6U A8U,7.13 nM
6,G11U C53U,3.96 nM
7,A8G G48A,11.7 nM
8,G14U G18A,6.29 nM
9,A8G G63U,11 nM
10,U10G G44A,45.2 nM
11,U10C,4.6 nM
12,A8G U29A,7.95 nM
13,G7U G64U,7.33 nM
14,A8C,6.72 nM
15,U22G C53A,4.91 nM
16,G55U,6.36 nM
17,U23G G62A,15.5 nM
18,U23G U29C,5.67 nM
19,U10G G16U,6.08 nM
20,U23C A24G,5.24 nM
21,A8U U28C,8.73 nM
22,A8G C25U,5.14 nM
23,A8U C35U,12.5 nM
